Screens from PubChem.
Sampled rows, rich in hits. Any-hit rate of the full collection: about 1.9%.
HIF activator = HIF pathway transcriptional activators, primary screen, cell-based, U2OS HRE-luciferase, luminescence | activation, % at 7.5 µM (by protocol) | hit rate 0.32% among 300,000 | U2OS HRE-luciferase reporter; normalized: DMSO 0%, desferrioxamine 100%;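 active means mean activation of at least 10% of the iron chelator positive control signal, with at least half of replicates also reaching 10%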
FID counter = compounds displacing fluorescent DNA intercalator, primary screen, artefact control for HCV NS3 helicase inhibitor project, biochemical, FID fluorescence | DNA fluorescent intercalator displacement | inhibition, % at 7.9 µM | hit rate 0.17% among 290,000; in the data active means inhibition above about 37%;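 further: 0% = vehicle and 100% = reference compound; higher means more ethidium bromide displaced from hairpin DNA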
HCV NS3 hel inh = inhibitors of HCV NS3 helicase, primary screen, biochemical, Cy5 molecular beacon fluorescence; Hepatitis C virus NS3 helicase; NS3 helicase DNA unwinding; inhibition, % at 10.9 µM; hit rate 0.56% among 290,000;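 active means inhibition above the mean of all tested compounds plus 3 SD, set per campaign, cut at about 35% in these data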;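 further: 0% = DMSO wells and 100% = thioflavine S control wells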
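System: Hepatitis C virus NS3 helicase domain fragment enzyme | Reagent: Annealed dual-labelled DNA beacon duplex, ATP-started | Compound dosing: 10.9 µM single point, 0.8% DMSO | Incubation: 1 h reaction at 25 °C, ATP-initiated | Technique: Cy5 fluorescence | Evaluation: Percent inhibition from t60/t0 fluorescence ratio | Benchmarks: Low DMSO, high thioflavine S at 110 µM | Replication: Singlicate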
PP1 counter = PP1-alpha phosphatase inhibitors, primary screen, counter-screen for PP5 inhibitor project, biochemical, fluorescence, OMFP substrate, single point; Serine/threonine-protein phosphatase PP1-alpha catalytic subunit (Homo sapiens), P62136; purified PP1alpha; inhibition, % at 6.7 µM; hit rate 0.9% among 320,000;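 active means inhibition above the mean inhibition of all tested compounds plus 3 SD, computed separately for each screening campaign, cut at about 15% in these data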
Target sequence (P62136 whole entry, looked up): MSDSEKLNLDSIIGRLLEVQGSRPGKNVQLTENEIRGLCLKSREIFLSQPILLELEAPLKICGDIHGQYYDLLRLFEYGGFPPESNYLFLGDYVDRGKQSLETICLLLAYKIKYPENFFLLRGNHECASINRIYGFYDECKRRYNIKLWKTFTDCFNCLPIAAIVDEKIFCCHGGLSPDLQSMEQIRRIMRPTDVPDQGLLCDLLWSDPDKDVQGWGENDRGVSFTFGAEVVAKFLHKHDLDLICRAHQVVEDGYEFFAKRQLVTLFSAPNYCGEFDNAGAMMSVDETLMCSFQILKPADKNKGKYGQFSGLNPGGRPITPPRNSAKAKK
PP5 primary = PP5 phosphatase inhibitors, primary screen, biochemical, fluorescence; purified PP5c, OMFP substrate fluorescence; hit rate 0.18% among 320,000; inhibition, % at 6.7 µM; AID 1987, 2009; Serine/threonine-protein phosphatase 5 (Homo sapiens), P53041;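 active means inhibition above the campaign's mean inhibition across all tested compounds plus 3 SD, cut at about 9.5% in these data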;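 further: 0% = DMSO only and 100% = 100 µM cantharidin control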
Starred values were filed as active, the others as inactive; / = no result given.

SMILES	HIF activator	FID counter	HCV NS3 hel inh	PP1 counter	PP5 primary
CN1CCN(C(c2ccc(C(F)(F)F)cc2)c2ccc3cccnc3c2O)CC1 (stereo not given)	5.0	-2.8	-19.8	13.6	3.2
Clc1ccc(CNc2nc(CN3CCOCC3)nc3scc(-c4ccccc4)c23)cc1	-1.0	-7.7	-47.0	11.7	3.7
CC(=O)Nc1sc(N/N=C\c2ccc(O)cc2)nc1-c1cccs1	0.7	-10.8	3.9	-0.9	2.2
N=c1occ(C(=O)c2cc(F)ccc2O)cc1C(=O)NC1CCCCC1	0.4	-16.9	0.5	-0.7	2.2
COc1ccc(Br)cc1CN1CCSCC1	-0.1	0.4	-8.3	-0.5	0.2
CC(C)[C@H](NC(=O)C1CCN(S(=O)(=O)c2ccc(F)cc2)CC1)C(=O)NCc1ccco1	-0.3	-31.4	-8.8	-3.8	3.8
COc1ccc(OC)c(Nc2nc(NCCO)c3ccccc3n2)c1	0.9	37.7*	-10.0	-1.0	4.3
O=C(CNc1ccc2ccccc2c1)N/N=C/c1ccc(C(=O)O)cc1	-0.1	-38.5	0.6	-3.3	-0.4
O=Cc1cc(N=Nc2ccccc2Cl)ccc1O	17.4*	29.6	31.5	-0.6	-1.6
COCC(=O)Nc1ccccc1C(=O)NC(C)C	0.2	-1.0	6.2	-3.3	1.2
CCOC(=O)C1CCCN(C(=O)c2ccc3oc(CCc4ccccc4)nc3c2)C1 (stereo not given)	62.5*	-61.4	-5.7	-0.2	0.4
COC1OC(COC(=O)c2ccccc2)C(OC(=O)c2ccccc2)C1OC(=O)c1ccccc1 (stereo not given)	-2.4	-16.4	0.8	1.9	0.6
CN(Cc1cccs1)C(=O)COc1ccc(-c2nnco2)cc1	0.0	-5.0	4.2	-0.2	2.0
COc1ccc(/C=N/NC(=O)c2ccc(CSc3nc(C)cc(C)n3)cc2)cc1O	-0.4	-19.8	-8.3	6.5	6.6
CC(C)c1ccc(S(=O)(=O)/N=C2/C=C(Sc3ncn[nH]3)C(=O)c3ccccc32)cc1	/	2.5	19.5	3.9	10.8*
COc1ccc(/C=N/NC(=O)c2ccoc2C)cc1O	260.9*	-10.2	3.6	-4.4	3.3
CCCc1cnc(NCCNCC(O)COc2ccc(Cl)c(Cl)c2)nc1 (stereo not given)	-0.4	40.1*	-43.4	2.9	-0.9
O=C(O)c1cccc(NC(=O)c2cn(-c3ccccc3)nc2-c2cc3ccccc3o2)c1	-2.6	-20.7	3.4	16.1*	3.9
CC(C)(c1ccccc1)c1ccc(OCC(O)CNC2CCN(Cc3ccccc3)CC2)cc1 (stereo not given)	-7.5	28.6	-71.2	16.1*	0.6
COCCn1c(-c2ccc(OC)cc2)cnc1SCC(=O)Nc1ccc(OC)cc1OC	21.5*	-30.0	-7.2	-0.2	0.8
CCC(Sc1nc(-c2ccccc2)c(-c2ccccc2)[nH]1)C(=O)O (stereo not given)	-1.1	-24.6	2.9	-0.2	1.2
CCCCNC(=O)c1cc2nc(-c3ccccc3)cc(C(F)(F)F)n2n1	-0.2	-28.8	-0.8	-2.7	0.4
CSc1nc(C)cc(C)c1C#N	103.4*	-1.4	-4.3	0.8	-1.5
Cc1cc(C(=O)CSc2nnc(-c3ccccc3)n2Cc2ccc3c(c2)OCO3)c(C)n1C	0.2	-9.5	9.8	3.9	-1.1
Cc1cccc(C)c1OCc1cc(C(=O)N2CCN(c3ccc(F)cc3)CC2)no1	3.0	-47.9	-10.5	5.5	4.6
SMILES	HIF activator	FID counter	HCV NS3 hel inh	PP1 counter	PP5 primary
CC1=NC(C#N)=C(C#N)NC(C)(C)C1	28.4*	-8.5	-3.0	-1.6	0.7
CC(=O)c1c(C)nc2sc3c(=N)n(N)cnc3c2c1-c1ccc(Cl)cc1	0.6	-9.3	7.3	0.0	-1.2
c1ccc(-c2nc(NCCCn3ccnc3)c3ccccc3n2)cc1	-0.4	66.3*	25.0	1.1	1.6
O=C(N/N=C\c1cc(Cl)ccc1O)c1ccc(S(=O)(=O)N2CCCCC2)cc1	44.5*	-6.6	9.8	11.5	-3.0
COc1ccccc1-c1nnc(NC(=O)c2ccc(S(=O)(=O)N(C)CC3CCCO3)cc2)o1 (stereo not given)	-0.2	-32.9	8.4	16.8*	3.2
COc1ccc(NS(=O)(=O)c2cccc(C(=O)N/N=C/c3ccc4c(c3)OCCO4)c2)cc1	-0.3	-8.4	8.1	16.9*	1.0
O=C(CSc1nc(O)cc(=O)n1-c1ccccc1)NCc1ccccc1	-0.2	-20.5	9.1	2.9	2.7
Cc1nn(-c2ccccn2)c2c1C(c1ccccc1Cl)C1=C(N2)c2ccccc2C1=O (stereo not given)	0.2	1.4	7.8	3.8	-1.2
Oc1c(Br)cc(Br)cc1C=Nc1ccc2[nH]ncc2c1	-0.2	5.2	12.4	90.0*	1.9
Cn1c(=O)c2c(SCC(=O)NCc3ccco3)nc(-c3ccccc3Cl)nc2n(C)c1=O	0.2	-35.3	-2.5	17.0*	0.9
COc1ccc2cc3cc(C(=O)N4CC(C)CC(C)C4)oc3nc2c1 (stereo not given)	3.6	-35.6	-6.7	-0.8	3.6
CCN(CC(=O)Nc1ccc2c(c1)OCCO2)Cc1cc(=O)oc2c(C)c(C)ccc12	-0.2	-31.8	0.3	3.5	3.3
CSCCC(NC(=O)c1ccccc1)C(=O)N1CCN(C(C)=O)CC1 (stereo not given)	/	/	/	-2.9	2.7
COc1ccc(O)c(/C=N/NC(=O)c2ccc(OCc3cccc(Br)c3)cc2)c1	15.7*	1.3	1.2	-0.3	3.4
COc1cccc(/C(O)=C2/C(=O)C(=O)N(Cc3ccco3)C2c2ccncc2)c1 (stereo not given)	-0.1	0.3	-7.0	3.1	0.0
COC(=O)c1cc(S(=O)(=O)NCc2ccc(S(N)(=O)=O)cc2)oc1C	0.0	-3.0	7.8	-4.9	2.2
COc1ccccc1C(CCNCc1ccc(N(C)C)cc1)c1ccc(OC(C)C)cc1 (stereo not given)	-1.0	22.8	-64.6	15.6*	1.2
CN1CCC(NCCC(c2ccc(F)cc2)c2ccc(Cl)cc2)CC1 (stereo not given)	-15.9	42.0*	-52.1	/	/
COc1ccc(NC(=O)Nc2nnc(CC(=O)NCc3ccccc3)s2)cc1	0.0	-7.6	5.2	16.1*	4.8
CCOC(=O)C1CCCN(C(=O)c2ccc3nc(-c4ccccc4)c(-c4ccccc4)nc3c2)C1 (stereo not given)	16.7*	-62.2	-19.2	-2.2	0.6
CCOc1cccc(C(=O)N2CCCCC2c2cccnc2)c1 (stereo not given)	0.0	-7.7	-11.9	16.0*	1.2
CCN(CC)c1ccc(/C=N/NC(=O)c2cccc(S(=O)(=O)Nc3ccccc3OC)c2)cc1	-0.5	-15.5	-7.6	1.1	1.2
CCOc1ccc2nc(NC(=O)CSc3nc(-c4ccccc4)c(C#N)c(=O)[nH]3)sc2c1	2.8	12.9	-4.9	/	/
Cc1ccccc1-c1nn(-c2ccc(F)cc2F)cc1CNCCCN(C)C	-0.9	42.2*	-49.8	-2.9	-1.5
CC(C)c1nnc(NC(=O)CCC(=O)NC2CC2)s1	17.9*	-4.9	0.7	-7.1	-0.5
